The values below come from ChEMBL document CHEMBL2202986, “Guaianolide sesquiterpene lactones, a source to discover agents that selectively inhibit acute myelogenous leukemia stem and progenitor cells” (J Med Chem, 2012).

A word on the inhibition in vivo: it is the drop in the measured response relative to a control, in per cent.

The nature of data set [1]: Drug degradation in HEPES buffer at pH 7.4 assessed as release of PTL. It is filed as physicochemical. An outline of the steps: (§1)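 A 20 μL aliquot of prodrug solution was added to 980 μL HEPES buffer (pH 7.4, or below 5.0) and incubated at 37 °C. Samples were withdrawn over time, and prodrug and released parent were quantified by HPLC (mean, SD, n = 4).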
Data set [2] in a line: Antitumor activity against mixed-lineage human leukemia cells xenografted in NOD/SCID mouse assessed as inhibition of cancer cell engrafting at 100 mg/kg, po qd administered every other day total of seven doses starting from 8 weeks post grafting measured on day 35. Format: functional.
Data set [3] can be described thus: Drug degradation in mouse plasma assessed as release of PTL up to 2.5 hrs. The following applies: pH 7.4.
A short description of data set [4]: Antitumor activity against human leukemia stem/progenitor cells xenografted in NOD/SCID mouse assessed as survival time at 100 mg/kg, po qd administered every other day total of seven doses starting from 8 weeks post grafting (reference value: 43 days). It is filed as functional. The method in brief: (§2)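 NOD/SCID mice were sublethally irradiated (280cGay), then 6−10 h later given primary AML M5 patient cells via tail vein in PBS. From 8 weeks postinoculation, aqueous solution was given orally at 100 mg/kg every other day for seven doses. Survival was followed, Kaplan−Meier, n = 6 per treated group and n = 7 untreated controls. Survivors at day 85 had bone marrow analysed for human CD45⁺CD33⁺ cells.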

The next data set deals with Plasma. Put plainly: Drug metabolism in mouse plasma assessed as release of PTL. It is filed as ADME, cell-free. An outline of the steps:
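A 20 μL aliquot of prodrug solution was added to 980 μL blank mouse plasma and incubated at 37 °C. Prodrug and released parent drug concentrations were measured over time by HPLC (mean, SD, n = 4).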

Data set [5] can be described thus: Antitumor activity against human leukemia stem/progenitor cells xenografted in NOD/SCID mouse assessed as reduction of CD45+CD33+ cells in bone marrow at 100 mg/kg, po qd administered every other day total of seven doses starting from 8 weeks post grafting measured on day 85. The arrangement: scale not given: the % may be the effect or the level left. It is filed as functional. The method in brief:
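NOD/SCID mice, sublethally irradiated (280cGay), received primary AML M5 patient cells via tail vein in PBS 6−10 h later. From 8 weeks after engraftment, aqueous drug was given orally every other day for seven doses. Surviving mice were sacrificed on day 85 post-inoculation, and human CD45⁺CD33⁺ cells in bone marrow were measured by flow cytometry.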

Data set [6] is described as follows: Antitumor activity against human leukemia stem/progenitor cells xenografted in NOD/SCID mouse assessed as survival rate at 100 mg/kg, po qd administered every other day total of seven doses starting from 8 weeks post grafting measured on day 85. It is filed as functional. The method in brief: as §2
Data set [7] is described as follows: Drug degradation in HEPES buffer at pH <5 assessed as release of PTL. Format: physicochemical. The method in brief:
as §1

Data set [8] in a line: Antitumor activity against mixed-lineage human leukemia cells xenografted in NOD/SCID mouse assessed as reduction of CD45+CD33+ cells in bone marrow at 100 mg/kg, po qd administered every other day total of seven doses starting from 8 weeks post grafting measured on day 35 (reference value: 9.8 %). Also noted: scale not given: the % may be the effect or the level left. Format: functional, Leukemia cell. Background: In xenograft studies the graft and the host belong to different species.

`C/C1=C\CC[C@@]2(C)O[C@@H]2[C@H]2OC(=O)[C@@H](CN(C)C)[C@@H]2CC1.O=C(O)/C=C/C(=O)O` [(DIMETHYLAMINO)PARTHENOLIDE FUMARIC ACID SALT]: the Drug degradation entry in data set [1] was “Active”; in data set [3] it was 0.1 µg/mL; in data set [7], “Not Active”. Besides, the inhibition in vivo at 100 mg/kg in [2] was 42%. Moreover, in data set [4], the Survival amounted to 66 days. The Drug metabolism entry in the data set with Plasma is “Active”. Besides, the Activity turned out to be 35% in data set [5] and 5.7% in [8]. In addition, the survival at 100 mg/kg in data set [6] turned out to be 17%.
